System: Fibroblast
Experiment: Multiplex assay against human fibroblast
Assay type: toxicity, cell-based
Method in brief: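 On a CQ1 microscope at 37°C and 5% CO2, live cells were imaged after compound addition. They had been stained at seeding with Hoechst33342, BioTracker Green Microtubule Cytoskeleton Dye, MitoTracker Red and Annexin V Alexa Fluor 680. CellPathfinder machine-learning gating assigned cells to Hoechst high-intensity objects or normal cells, normal cells to healthy, pyknosed or fragmented nuclei, and pyknosed cells to mitotic or apoptotic. Tubulin, mitochondrial-mass and membrane-permeability phenotypes are per cents of healthy-nucleus cells.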

[1] = 12 h, 1 µM, compound concentration 1 uM, replicate 1
[2] = 12 h, 1 µM, compound concentration 1 uM, replicate 2
[3] = 12 h, 10 µM, compound concentration 10 uM, replicate 1
[4] = 12 h, 10 µM, compound concentration 10 uM, replicate 2
[5] = 24 h, 1 µM, compound concentration 1 uM, replicate 1
[6] = 24 h, 1 µM, compound concentration 1 uM, replicate 2
[7] = 24 h, 10 µM, compound concentration 10 uM, replicate 1
[8] = 24 h, 10 µM, compound concentration 10 uM, replicate 2
[9] = 48 h, 1 µM, compound concentration 1 uM, replicate 1
[10] = 48 h, 1 µM, compound concentration 1 uM, replicate 2
[11] = 48 h, 10 µM, compound concentration 10 uM, replicate 1
[12] = 48 h, 10 µM, compound concentration 10 uM, replicate 2

Cc1cnc(-c2cc(N3CCN(C(=O)CCS(C)(=O)=O)CC3)ncc2Cl)c(C)c1
Population Apoptotic (%) [1]: 36%
Population Fragmented Nuclei (%) [1]: 9%
Population Healthy Nuclei (%) [1]: 71%
Population Hoechst High Intensity Objects (%) [1]: 1%
Population Membrane Permeable-Phenotype (%) [1]: 0%
Population Mitochondria Different-Phenotype (%) [1]: 7%
Population Mitotic Cells (%) [1]: 63%
Population Normal (%) [1]: 98%
Population Pyknosed Nuclei (%) [1]: 19%
Population Tubulin-Different-Phenotype (%) [1]: 20%
Total Cell Count [1]: 99
Population Apoptotic (%) [2]: 31%
Population Fragmented Nuclei (%) [2]: 22%
Population Healthy Nuclei (%) [2]: 36%
Population Hoechst High Intensity Objects (%) [2]: 9%
Population Membrane Permeable-Phenotype (%) [2]: 7%
Population Mitochondria Different-Phenotype (%) [2]: 10%
Population Mitotic Cells (%) [2]: 68%
Population Normal (%) [2]: 90%
Population Pyknosed Nuclei (%) [2]: 41%
Population Tubulin-Different-Phenotype (%) [2]: 50%
Total Cell Count [2]: 85
Population Apoptotic (%) [3]: 40%
Population Fragmented Nuclei (%) [3]: 13%
Population Healthy Nuclei (%) [3]: 71%
Population Hoechst High Intensity Objects (%) [3]: 4%
Population Membrane Permeable-Phenotype (%) [3]: 1%
Population Mitochondria Different-Phenotype (%) [3]: 2%
Population Mitotic Cells (%) [3]: 60%
Population Normal (%) [3]: 95%
Population Pyknosed Nuclei (%) [3]: 14%
Population Tubulin-Different-Phenotype (%) [3]: 24%
Total Cell Count [3]: 142
Population Apoptotic (%) [4]: 26%
Population Fragmented Nuclei (%) [4]: 21%
Population Healthy Nuclei (%) [4]: 63%
Population Hoechst High Intensity Objects (%) [4]: 1%
Population Mitotic Cells (%) [4]: 73%
Population Normal (%) [4]: 98%
Population Pyknosed Nuclei (%) [4]: 15%
Population Tubulin-Different-Phenotype (%) [4]: 37%
Total Cell Count [4]: 121
Population Apoptotic (%) [5]: 54%
Population Fragmented Nuclei (%) [5]: 10%
Population Healthy Nuclei (%) [5]: 76%
Population Hoechst High Intensity Objects (%) [5]: 6%
Population Membrane Permeable-Phenotype (%) [5]: 2%
Population Mitochondria Different-Phenotype (%) [5]: 4%
Population Mitotic Cells (%) [5]: 45%
Population Normal (%) [5]: 93%
Population Pyknosed Nuclei (%) [5]: 12%
Population Tubulin-Different-Phenotype (%) [5]: 30%
Total Cell Count [5]: 97
Population Apoptotic (%) [6]: 47%
Population Fragmented Nuclei (%) [6]: 35%
Population Healthy Nuclei (%) [6]: 38%
Population Hoechst High Intensity Objects (%) [6]: 10%
Population Membrane Permeable-Phenotype (%) [6]: 3%
Population Mitochondria Different-Phenotype (%) [6]: 0%
Population Mitotic Cells (%) [6]: 52%
Population Normal (%) [6]: 89%
Population Pyknosed Nuclei (%) [6]: 25%
Population Tubulin-Different-Phenotype (%) [6]: 61%
Total Cell Count [6]: 91
Population Apoptotic (%) [7]: 46%
Population Fragmented Nuclei (%) [7]: 10%
Population Healthy Nuclei (%) [7]: 79%
Population Hoechst High Intensity Objects (%) [7]: 0%
Population Membrane Permeable-Phenotype (%) [7]: 2%
Population Mitochondria Different-Phenotype (%) [7]: 6%
Population Mitotic Cells (%) [7]: 53%
Population Normal (%) [7]: 99%
Population Pyknosed Nuclei (%) [7]: 9%
Population Tubulin-Different-Phenotype (%) [7]: 28%
Total Cell Count [7]: 135
Population Apoptotic (%) [8]: 42%
Population Fragmented Nuclei (%) [8]: 19%
Population Healthy Nuclei (%) [8]: 67%
Population Hoechst High Intensity Objects (%) [8]: 4%
Population Mitochondria Different-Phenotype (%) [8]: 9%
Population Mitotic Cells (%) [8]: 57%
Population Normal (%) [8]: 95%
Population Pyknosed Nuclei (%) [8]: 12%
Population Tubulin-Different-Phenotype (%) [8]: 38%
Total Cell Count [8]: 116
Population Apoptotic (%) [9]: 69%
Population Fragmented Nuclei (%) [9]: 19%
Population Healthy Nuclei (%) [9]: 58%
Population Hoechst High Intensity Objects (%) [9]: 2%
Population Membrane Permeable-Phenotype (%) [9]: 0%
Population Mitochondria Different-Phenotype (%) [9]: 1%
Population Mitotic Cells (%) [9]: 30%
Population Normal (%) [9]: 97%
Population Pyknosed Nuclei (%) [9]: 21%
Population Tubulin-Different-Phenotype (%) [9]: 33%
Total Cell Count [9]: 109
Population Apoptotic (%) [10]: 36%
Population Fragmented Nuclei (%) [10]: 40%
Population Healthy Nuclei (%) [10]: 47%
Population Hoechst High Intensity Objects (%) [10]: 5%
Population Membrane Permeable-Phenotype (%) [10]: 12%
Population Mitochondria Different-Phenotype (%) [10]: 9%
Population Mitotic Cells (%) [10]: 63%
Population Normal (%) [10]: 94%
Population Pyknosed Nuclei (%) [10]: 12%
Population Tubulin-Different-Phenotype (%) [10]: 70%
Total Cell Count [10]: 92
Population Apoptotic (%) [11]: 50%
Population Fragmented Nuclei (%) [11]: 21%
Population Healthy Nuclei (%) [11]: 69%
Population Hoechst High Intensity Objects (%) [11]: 2%
Population Membrane Permeable-Phenotype (%) [11]: 0%
Population Mitochondria Different-Phenotype (%) [11]: 7%
Population Mitotic Cells (%) [11]: 50%
Population Normal (%) [11]: 97%
Population Pyknosed Nuclei (%) [11]: 8%
Population Tubulin-Different-Phenotype (%) [11]: 33%
Total Cell Count [11]: 141
Population Apoptotic (%) [12]: 75%
Population Fragmented Nuclei (%) [12]: 29%
Population Healthy Nuclei (%) [12]: 61%
Population Hoechst High Intensity Objects (%) [12]: 3%
Population Membrane Permeable-Phenotype (%) [12]: 2%
Population Mitochondria Different-Phenotype (%) [12]: 5%
Population Mitotic Cells (%) [12]: 25%
Population Normal (%) [12]: 96%
Population Pyknosed Nuclei (%) [12]: 9%
Total Cell Count [12]: 131
